# TDP2 absorb = blocks human TDP2 phosphodiesterase activity. recombinant TDP2, T5PNP hydrolysis, p-nitrophenol absorbance 415 nm. inhibition, % at 12.8 µM. actives 0.34% (n = 370,000);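 active = inhibition above the mean of all tested compounds plus 3 SD, set per campaign, cut at about 25% in these data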;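 also: 0% = DMSO with enzyme and 100% = buffer with substrate but no TDP2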
# Target sequence (O95551 whole entry, looked up): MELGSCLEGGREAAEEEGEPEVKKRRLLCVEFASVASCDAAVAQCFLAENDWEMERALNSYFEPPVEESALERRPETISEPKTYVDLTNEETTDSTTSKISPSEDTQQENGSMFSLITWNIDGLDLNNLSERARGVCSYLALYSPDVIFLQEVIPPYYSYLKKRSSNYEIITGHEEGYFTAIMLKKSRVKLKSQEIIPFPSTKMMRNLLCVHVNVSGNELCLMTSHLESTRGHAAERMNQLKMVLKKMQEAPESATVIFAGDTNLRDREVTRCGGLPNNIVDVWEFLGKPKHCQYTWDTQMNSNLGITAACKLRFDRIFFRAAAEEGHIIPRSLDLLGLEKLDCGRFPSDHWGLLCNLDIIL
#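 System – recombinant human TDP2 · Quantity – TDP2 enzyme at 120 nM final · Doses – single concentration, 12.8 µM nominal, with 1% DMSO · Incubation – 2 h at 37 °C · Measured by – epi absorbance of p-nitrophenol freed from T5PNP by hydrolysis · Read-out – % inhibition relative to enzyme-containing and enzyme-free wells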
# LEDGF integ inh = blocks HIV-1 LEDGF/p75-dependent DNA integration; inhibition, % at 3.7 µM; actives 0.64% (n = 370,000); TR-FRET IN-LEDGF/p75 DNA integration, Eu/Cy5;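 active = inhibition above the screen-wide mean plus 3 SD, cut at about 13% in these data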;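 also: signal is the Cy5 over europium emission ratio at 671 and 618 nm; 0% = plate median of compound wells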
# ARFGAP1 inh = inhibits rat ARF GTPase activating protein 1; Q62848; Arfgap1-stimulated ARF1 GTP hydrolysis, GDP FP detection; inhibition, % at 16.5 µM; actives 0.26% (n = 360,000); AID 651572;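 active = inhibition above a per-plate limit, mean inhibition of low control wells plus 3 SD, cut at about 25% in these data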;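 also: 0% = DMSO wells with enzyme and 100% = wells lacking Arfgap1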
# Target sequence (Q62848 1-136 limits assumed): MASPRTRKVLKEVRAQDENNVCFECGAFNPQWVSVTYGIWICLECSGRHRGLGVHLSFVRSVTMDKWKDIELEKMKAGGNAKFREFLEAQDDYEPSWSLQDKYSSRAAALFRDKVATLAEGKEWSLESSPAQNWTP
#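 System: truncated rat Arfgap1 GAP domain / Medium: HEPES-based buffer, pH 7.5 / Also added: N-terminally truncated human ARF1-GTP substrate / Incubation: enzyme reaction 120 min at 25 °C after 20 min preincubation / Measured by: FP of antibody-bound GDP Alexa 633 tracer, ex 620/em 688 nm / Replicates: singlicate, each compound tested once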
# Casp6 inh = caspase-6 (human) enzyme inhibition. purified caspase-6, Z-VEID-R110 cleavage fluorescence. actives 0.53% (n = 350,000). AID 686996. inhibition, % at 12.5 µM;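 active = mean inhibition across replicates at least about 35%, with every replicate also reaching that limit, limit read from the data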;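 also: 0% = median of neutral control wells and 100% = no fluorescence left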
# ASAP1 GAP inh = ASAP1 ArfGAP inhibition; Q9ULH1; ASAP1-stimulated ARF1 GTP hydrolysis, GDP FP detection; inhibition, % at 16.5 µM; actives 0.19% (n = 360,000); AID 624377; in the data active = inhibition above about 25%;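 also: 0% = vehicle with enzyme and substrate and 100% = no enzyme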
# IN multimer act = activates HIV-1 integrase multimerization in LEDGF counter-screen | shares compounds with LEDGF integ inh | TR-FRET HIV-1 integrase multimerization, biochemical | activation, % at 7.7 µM | actives 17% (n = 2,000) | AID 1053131; in the data active = activation above about 8.9%
# TR-FRET interf = TR-FRET optical interference, LEDGF/p75 integration counter-screen; shares compounds with LEDGF integ inh; TR-FRET optical interference counterscreen, HIV-1 IN multimerization; inhibition, % at 7.7 µM; 2,000 tested, under 10 active;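 active = inhibition above the mean over all tested compounds plus 3 SD, which no compound reached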;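 also: 0% = integrase with antibodies and DMSO and 100% = antibodies without integrase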
# LEDGF integ conf = LEDGF/p75-dependent HIV-1 integration inhibition, confirmation; shares compounds with LEDGF integ inh; TR-FRET LEDGF/p75-dependent HIV-1 integration, biochemical; inhibition, % at 3.7 µM; actives 36% (n = 2,000); AID 1053136; in the data active = inhibition above about 14%
# Starred values were filed as active, the others as inactive; / = no result given. The list is not random: actives were taken first. Their share in the collection is about 1.3%.
SMILES,TDP2 absorb,LEDGF integ inh,ARFGAP1 inh,Casp6 inh,ASAP1 GAP inh,IN multimer act,TR-FRET interf,LEDGF integ conf
COc1ccc(CN2C[C@H](C)[C@@H](OC)CN(C)C(=O)c3ccc(NC(=O)c4nc5ccccc5s4)cc3OC[C@H]2C)cc1,/,/,/,-1.9,/,/,/,/
Clc1ccc2oc(-c3ccccc3)nc2c1,12.5,19.4*,7.1,/,-4.0,5.8,-20.2,4.0
CC(=O)Nc1ccc(S(=O)(=O)NCCC(=O)OC(C)C(=O)NC2(C#N)CCCCC2)cc1 (stereo unspecified),-5.4,67.4*,-7.0,1.1,-5.8,-0.6,2.8,-7.7
CC(=O)c1ccccc1NS(=O)(=O)c1cccc2nonc12,3.3,-2.7,-0.9,1.7,-6.3,/,/,/
Oc1ccc(N=Nc2ccccc2-c2nn[nH]n2)c(O)c1,17.2,19.3*,-14.2,14.0,-1.9,17.9*,-63.6,8.9
CCOc1cc(/C=C2\C(=O)N(Cc3ccco3)C(C)=C2C(=O)OC)ccc1O,2.2,14.2*,14.6,-2.6,9.5,1.1,-5.4,-3.6
C=C1c2cccc(O)c2C(O)=C2C(=O)[C@]3(O)C(O)=C(C(N)=O)C(=O)[C@@H](N(C)C)[C@@H]3[C@@H](O)[C@H]12,21.7,85.0*,-11.8,93.8*,-3.3,50.4*,-179.5,62.6*
COc1cc(C)cc(C(=O)O)c1C1=C(O)c2cccc(O)c2C(=O)C1=O,-11.5,18.4*,-5.0,29.7,7.0,13.0*,-65.4,18.6*
C[C@@H]1C=C(C(=O)NCc2ccccc2)O[C@H](OCc2ccc(CO)cc2)C1,23.2,16.4*,-7.0,0.1,5.0,-0.4,1.9,1.0
N=C1c2ccccc2CN1NC(=O)c1cccc(S(=O)(=O)N2CCCC2)c1,15.9,89.1*,-5.9,2.1,-3.2,-1.2,6.1,-3.9
S=C(NCc1ccccc1)NCc1cccc(CNC(=S)NCc2ccccc2)c1,-6.7,43.9*,6.4,0.6,9.2,1.5,-7.3,-11.3
CN(C)c1ccc(O)c2c1CC1CC3[C@@H](N(C)C)C(=O)C(C(N)=O)C(=O)[C@]3(O)C(=O)C1C2=O (stereo partly specified),4.9,37.1*,-0.4,21.9,4.3,5.0,-25.0,6.7
COc1ccc(C(=O)NC(=S)NCc2ccco2)cc1,-8.2,6.3,5.8,-5.3,-5.6,/,/,/
COc1ccccc1OCC(=O)NCC1CCCN(C(=O)c2ccccc2SC)C1 (stereo unspecified),4.4,1.2,21.7,-1.2,-5.8,/,/,/
COc1ccc(CC(=O)OC(C)CN2CCCCC2)cc1 (stereo unspecified),-8.1,15.0*,-1.5,-2.1,-0.3,-0.7,3.6,2.9
COc1ccccc1N(CC(=O)NC1CCCCC1C)S(=O)(=O)c1cccs1 (stereo unspecified),6.2,33.5*,5.3,0.5,-11.5,0.1,-0.5,6.1
COCC(=O)N(C)C[C@@H]1Oc2cc(-c3cccc(F)c3)ccc2S(=O)(=O)N([C@@H](C)CO)C[C@H]1C,/,/,/,1.3,/,/,/,/
O=C(O)/C(=C\c1ccc(Cl)cc1)c1ccc(S(=O)(=O)N2CCCC2)s1,-5.4,4.0,7.8,9.1,10.4,/,/,/
CCOC(=O)/C(=C\Nc1ccc(OCc2ccccc2)cc1)NC(=O)c1ccccc1,0.6,0.6,0.0,-1.6,-8.4,/,/,/
O=C(OC1CCOC1=O)c1ccc(Cl)c(S(=O)(=O)N2CCCCC2)c1 (stereo unspecified),-11.6,3.6,11.1,7.9,1.3,/,/,/
CCN(CC(=O)NC)S(=O)(=O)c1ccc(C)cc1,-5.2,-3.1,6.4,/,7.7,/,/,/
